Results on 3 molecules are retold here after ChEMBL document CHEMBL1140348, “5'-Homoneplanocin A inhibits hepatitis B and hepatitis C” (J Med Chem, 2005).

The structures appear in SMILES notation.

Series [1] has as its system Hepatitis C virus. As to the kind of experiment: Effective concentrations at which 10-fold depression of HCV RNA was observed in AVA5 cells (Huh 7 cells with subgenomic HCV replicon BB7I. The series is classed as functional, Hepacivirus hominis. The method in brief:
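AVA5 cells (Huh7 carrying subgenomic HCV replicon BB7), grown 3 days with G418, then treated without G418 for 3 consecutive days while rapidly dividing, 3 cultures per concentration, fresh compound daily. HCV RNA measured by quantitative blot hybridization 24 h after last dose. EC90 is the concentration giving 10-fold HCV RNA depression vs untreated, by linear regression.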

Series [2] deals with Hepatitis B virus. Description: Effective concentrations at which 10-fold depression of intracellular intermediates of HBV DNA was observed in 2.2.15 Cells. The note with it: HepG2 2.2.15. The series is classed as functional. The method in brief: (§1)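 Confluent 2.2.15 cells in RPMI1640 with 2% FBS got nine daily doses, with medium and compound refreshed daily; six cultures per concentration on two plates. HBV DNA was quantified by blot hybridization 24 h after the last dose. EC50 and EC90 are the 2-fold and 10-fold depression versus untreated cultures, from linear regression over two to four experiments.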

The test system of series [3] is Hepatitis C virus. Description: Selectivity index as the ratio of CC50 and EC50. The series is classed as functional, Hepacivirus hominis. The procedure, abridged: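 AVA5 cells (Huh7 carrying the BB7 subgenomic HCV replicon) were grown 3 days with G418, which was then withdrawn. Rapidly dividing cultures, three per concentration, were treated for 3 consecutive days with daily medium renewal. HCV RNA was measured by blot hybridization 24 h after the last dose, with neutral red uptake for toxicity. SI is CC50/EC50, each at 2-fold depression versus untreated cultures.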

For series [4], the system named is Hepatitis B virus. As to the kind of experiment: Selectivity index of intracellular intermediates as the ratio of CC50 and EC90. Type of series: functional. The method in brief: (§2)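 The 2.2.15 HBV assay used nine daily doses. HBV DNA was measured by blot hybridization and toxicity by neutral red uptake, both 24 h after the last dose. The index is CC50/EC90, where EC90 is the 10-fold HBV DNA depression and CC50 the 2-fold dye-uptake depression versus untreated cultures.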

In series [5] the test system is Hepatitis B virus. As to the kind of experiment: Selectivity index of virion as the ratio of CC50 and EC90. The series is classed as functional. The procedure, abridged:
as §2

Series [6] relates to Hepatitis B virus. Description: (§3) Effective concentrations at which […] depression of extracellular virion DNA (HBV) was observed in 2.2.15 Cells. Type of series: functional, organism-based. The note with it: HepG2 2.2.15. The method in brief: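 Confluent 2.2.15 cells in RPMI1640 with 2% FBS, given nine consecutive daily doses with daily medium change, six cultures per concentration on two plates. HBV DNA measured by quantitative blot hybridization 24 h after last dose. EC is the concentration giving 2-fold (EC50) or 10-fold (EC90) depression vs untreated, by linear regression, 2–4 experiments.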

The test system of series [7] is Hepatitis C virus. Description: Effective concentrations at which 2-fold depression of HCV RNA was observed in AVA5 cells (Huh 7 cells with subgenomic HCV replicon BB7). Type of series: functional, organism-based, Hepacivirus hominis. The method in brief:
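AVA5 cells (Huh7 carrying subgenomic HCV replicon BB7), grown 3 days with G418, then treated without G418 for 3 consecutive days while rapidly dividing, 3 cultures per concentration, fresh compound daily. HCV RNA measured by quantitative blot hybridization 24 h after last dose. EC50 is the concentration giving 2-fold HCV RNA depression vs untreated, by linear regression on all treated cultures.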
A general note: A replicon is a self-replicating genome or part of one, used to study replication in cells.

Series [8] relates to Hepatitis B virus. As to the kind of experiment: Cytotoxic concentration against […] replication in 2.2.15 cell culture. Type of series: functional. Conditions: HepG2 2.2.15.
Series [9] relates to Hepatitis B virus. Described as §3. Type of series: functional. The note with it: HepG2 2.2.15. The procedure, abridged: as §1
Series [10] can be described thus: Cytotoxic concentration against HCV replication in AVA5 cell culture. The series is classed as cell-based. The note with it: AVA5 cells. The procedure, abridged: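 AVA5 replicon cells given compound daily for 3 days, without G418. Neutral red uptake (A510) read 24 h after last treatment. CC50 is the concentration giving 2-fold lower dye uptake vs untreated cultures, by linear regression on combined data from all treated cultures.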

A short description of series [11]: Cytotoxic concentration against HBV replication in 2.2.15 cell culture. Type of series: cell-based, HepG2 2.2.15. Conditions: hepatitis b virus, 2.2.15 cells. The procedure, abridged:
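Confluent 2.2.15 cells in RPMI1640 with 2% FBS received nine consecutive daily doses, with medium and compound renewed daily. Toxicity was read 24 h after the last dose as neutral red uptake (A510), with three cultures per concentration on plates seeded in parallel from the same cell stock. CC50 is the 2-fold depression of dye uptake versus untreated cultures, from linear regression.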

In the case of `Nc1ncnc2c1ncn2[C@@H]1C=C(CCO)[C@@H](O)[C@H]1O`, the EC90 (commonly the concentration at which the effect reaches the 90% level) amounted to 31 µM in series [1], 27 µM in series [2] and 7.7 µM in [9]. Moreover, the SI in [3] is recorded as 30; in [4] it was 45; in [5], 158. Besides, the EC50 (in general, the concentration at which the effect is half-maximal) in series [6] came to 0.53 µM; in series [7] it was 7.3 µM. In addition, the CC50 – broadly, the concentration that lowers cell viability or growth by half – in [8] worked out at 1210 µM; in series [10], 216 µM.
On to `Nc1ccn([C@@H]2CS[C@H](CO)O2)c(=O)n1` (single isomer, unassigned) [LAMIVUDINE], for which the concentration for an effect of 90% (EC90) in [2] turned out to be 0.69 µM; in [9] it was 0.17 µM. Further, the 50% cytotoxic concentration (CC50) in [11] came to 2680 µM. The SI is on record as 3877 in series [4] and 11630 in series [5]. Besides, in series [6], the EC50 is 0.06 µM.
Take `NC(=O)c1ncn([C@@H]2O[C@H](CO)[C@@H](O)[C@H]2O)n1` [RIBAVIRIN]: the EC90 in series [1] was over 100 µM. Also, the EC50 in [7] was over 100 µM. Moreover, the 50% cytotoxic concentration (CC50) in series [10] stood at 71 µM.
